For 31 compounds, inhibition results are on record in PubChem BioAssay AID1046 (PCMD, 2008).

Each structure is given as a SMILES string. About 560 (0.25%) of roughly 220,000 compounds were called active.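 How the source made its calls: active means inhibition at or above 40%; inactive means inhibition below 40%.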 The full list was thinned out, with actives kept by preference.

The target of the test is Prothrombin (Homo sapiens) (UniProt P00734). As to the kind of experiment: blockers of thrombin peptide substrate cleavage – biochemical, 1536-well, fluorogenic AMC substrate, counter-screen for coagulation protease inhibitor project, primary screen (AID 1046).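 Further: 0% = enzyme with no compound and 100% = wells without enzyme.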 As to conditions: alpha-thrombin, Boc-VPR-AMC fluorogenic substrate cleavage; at 5 µM; stronger effect = higher value. In a few lines:
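Material: human alpha-thrombin protein; Also added: Boc-VPR-AMC substrate, 15 µM final; Timing: enzyme reaction carried out at room temperature; Signal: fluorescence, ex 355 nm, em 460 nm; Measure: % inhibition of thrombin; Controls: enzyme without compound as high, wells lacking enzyme as low.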
On the technique in general: A counterscreen serves to expose hits that act by an unwanted route or on another target.
As to `Cc1ccccc1Cn1nc(C)c(NC(=O)C(F)(F)F)c1C`, the inhibition is -1.16% (inactive).

For the compound `CCO[C@@H]1OC(C(=O)NC2CC2)=C[C@H](C)[C@H]1CCCO`, the inhibition was -5.9% (inactive).

Take `COc1ccc(C(C)=O)cc1CSc1nc2nc(C)cc(C)n2n1`: the inhibition was -1.59% (inactive).

Take `O=C(Cn1c2[n+](c3ccc(C(F)(F)F)cc31)CCCCC2)Nc1c(F)cccc1F`: the inhibition is -11.3% (inactive).

Regarding `Cc1c(-c2ccccc2)n[nH]c1C(=O)N=Nc1c(O)[nH]c2ccccc12`, the inhibition is -11.5% (inactive).

On to `O=C(Nc1cc2c3c(c1)C1CCCC1CN3CC1CCCC21)c1ccc([N+](=O)[O-])cc1` (stereo unspecified), for which the inhibition was 101% (active).

Regarding `CS(=O)(=O)n1nc(-c2ccccc2)nc1NCc1ccco1`, the inhibition is -2.92% (inactive).

`Nc1ccccc1Sc1cc(Cl)nnc1Cl`: the inhibition is 14.4% (inactive).

For the compound `CCCC(=O)OCC(=O)Nc1cc(Cl)ccc1[N+](=O)[O-]`, the inhibition was -3.57% (inactive).

In the case of `CCc1nnc(NC(=O)CCN(c2ccc(C)cc2)S(=O)(=O)c2ccccc2)s1`, the inhibition was 47.5% (active).

In the case of `O=C(Cc1ccccc1)n1nc(-c2ccccc2)nc1NCc1ccco1`, the inhibition is 75.1% (active).

Regarding `CC(C)Oc1ccc(CCC(=O)NNC(=S)NCc2ccccc2)cc1`, the inhibition was 5.08% (inactive).

Consider `CCN(C(=O)CSc1nnc2ccccn12)C1CCS(=O)(=O)C1` (stereo unspecified), for which the inhibition is 2.43% (inactive).

As for `Cc1ccc(C)c(NC(=O)C2CCCN2C(=O)OC(C)(C)C)c1` (stereo unspecified), the inhibition was 1.35% (inactive).

Consider `CCOC(=O)CSC1=N/C(=C/c2ccc(-n3cncn3)cc2)C(=O)N1C(C)=O`, for which the inhibition is 86.8% (active).

For `CCN1CC(CN(C)Cc2nc(-c3ccc(Cl)cc3)no2)CC1=O` (stereo unspecified), the inhibition is -8.96% (inactive).

As for `CC(C)CC(CC(C)C)=NNC(=O)c1ccc(CSc2nncn2C)cc1`, the inhibition is 6.95% (inactive).

As to `Cc1noc(C)c1S(=O)(=O)N1CCCC(C(=O)Nc2nccs2)C1` (stereo unspecified), the inhibition was -1.5% (inactive).

`CCN1CCN(CC(=O)c2cc(OC)c(OC)c(OC)c2)CC1`: the inhibition is 45.6% (active).

Consider `CCC(=O)NCc1cc(-c2nn(C)c(=O)c3ccccc23)ccc1OC`, for which the inhibition is 2.19% (inactive).

As to `CCOC(=O)C1CCN(c2ccc(C(=O)O)cc2[N+](=O)[O-])CC1`, the inhibition was -6.48% (inactive).

As for `S=C(Nc1ccc(Br)cc1Cl)N1CCC2(CC1)OCCO2`, the inhibition is -1.42% (inactive).

Regarding `CCCC(O)(CCC)C(=O)NN(C(=O)CCl)c1cccc(C)c1`, the inhibition is -0.4% (inactive).

`O=c1[nH]n(-c2ccc([N+](=O)[O-])cc2)c(=O)c2ccccc12`: the inhibition is -6.59% (inactive).

With `CC(C)Cc1ccc(C(C)C(=N)N)cc1` (stereo unspecified), the inhibition is -0.2% (inactive).

`CCN(CC)CCC(c1ccc2c(c1)OCO2)c1c(OC)cc(OC)c2c(-c3ccccc3)cc(=O)oc12` (stereo unspecified): the inhibition was -12.8% (inactive).

In the case of `O=C(c1cccc([N+](=O)[O-])c1)N1CCN(C(=O)c2ccco2)CC1`, the inhibition was -2.02% (inactive).

`CCS(=O)(=O)N1Cc2ccccc2CC1C(=O)Nc1nc2ccc(F)cc2s1` (stereo unspecified): the inhibition is -4.77% (inactive).

Take `COc1ccc(-n2c(O)c(C=NCC(c3ccco3)N3CCCC3)c3ccccc3c2=O)cc1OC` (stereo unspecified): the inhibition is 1.85% (inactive).

Regarding `Cc1nc(SCC(=O)N2CC(=O)Nc3ccccc32)c2c(C)c(C)sc2n1`, the inhibition is -0.55% (inactive).

In the case of `O=C(CSc1cccc[n+]1[O-])c1ccc(Cl)cc1`, the inhibition is -1.76% (inactive).

The inhibition is the change of the read-out against control, counted positive when it falls.
